Data taken from ChEMBL document CHEMBL1145208, “3-Substituted imidazo[1,2-d][1,2,4]-thiadiazoles: a novel class of factor XIIIa inhibitors” (J Med Chem, 2005).
Values after ≈ are worked out from the molar mass of the structure shown.

Columns and labels:
[1] = tested on: Cell line; experiment: Concentration causing reduction in fibrin gamma-chain cross-linking in platelet-depleted human plasma; type: functional
[2] = target: T1, Coagulation factor XIII A chain (Homo sapiens, UniProt P00488); experiment: In vitro inhibitory concentration of compound against factor XIIIa
T1 sequence (P00488 whole entry): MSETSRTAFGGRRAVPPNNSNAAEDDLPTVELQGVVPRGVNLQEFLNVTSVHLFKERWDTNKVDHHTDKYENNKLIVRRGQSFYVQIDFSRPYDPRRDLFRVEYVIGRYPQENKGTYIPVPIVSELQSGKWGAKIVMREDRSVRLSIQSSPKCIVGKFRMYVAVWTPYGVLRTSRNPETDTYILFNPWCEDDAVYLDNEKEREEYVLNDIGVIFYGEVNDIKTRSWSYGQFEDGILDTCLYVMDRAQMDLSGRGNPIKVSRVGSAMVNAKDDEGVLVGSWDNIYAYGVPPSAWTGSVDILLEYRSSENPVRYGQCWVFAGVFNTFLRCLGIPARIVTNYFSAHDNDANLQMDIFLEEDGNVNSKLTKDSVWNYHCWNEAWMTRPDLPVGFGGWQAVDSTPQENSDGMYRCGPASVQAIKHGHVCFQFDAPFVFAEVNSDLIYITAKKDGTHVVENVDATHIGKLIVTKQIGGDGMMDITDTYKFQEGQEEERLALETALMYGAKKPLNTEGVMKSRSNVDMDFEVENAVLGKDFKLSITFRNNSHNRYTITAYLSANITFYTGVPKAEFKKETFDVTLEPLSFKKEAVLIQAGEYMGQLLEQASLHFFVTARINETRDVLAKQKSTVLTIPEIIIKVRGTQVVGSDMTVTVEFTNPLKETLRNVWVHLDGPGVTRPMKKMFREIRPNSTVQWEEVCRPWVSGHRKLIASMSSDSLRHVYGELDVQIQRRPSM

[3] = Solubility at pH 7.4 was determined; type: physicochemical; details: buffer
Summary of the method: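 Aqueous solubility of the inhibitors measured at pH 7.4, reported in mg/mL.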

Row | IC50 [2] [µM] | Compound | further results
1 | – | O=[N+]([O-])c1ccccc1S(=O)(=O)NCCCCCCNc1nsc2nccn12 | Concentration [1]: 160 µM
2 | 170 | O=[N+]([O-])c1ccccc1S(=O)(=O)NCCCCCCNc1ncccc1[N+](=O)[O-] | –
3 | 0.91 | O=[N+]([O-])c1ccc(S(=O)(=O)NCCCCCCNc2n[s+]c3[n-]ccn23)cc1 | –
4 | – | O=C(O)CN(CCCCCCNS(=O)(=O)c1ccccc1[N+](=O)[O-])c1nsc2nccn12 | solubility [3]: 380 µg/mL (≈ 787 µM)
